Test results taken from paper PMC3821033 (FEBS Open Bio, 2013).

Tests used:
Format in all cases: biochemical
FNI = molecular target: T1, FNI (Lactococcus cremoris, UniProt A2RID7); experiment: 1H NMR of product after […] h; conditions: 5 mM MgCl2, 10 μM FMN, 5 mM NADH, 2 mM DTT, pH 7.0, 30 °C
T1 sequence (A2RID7 1-349): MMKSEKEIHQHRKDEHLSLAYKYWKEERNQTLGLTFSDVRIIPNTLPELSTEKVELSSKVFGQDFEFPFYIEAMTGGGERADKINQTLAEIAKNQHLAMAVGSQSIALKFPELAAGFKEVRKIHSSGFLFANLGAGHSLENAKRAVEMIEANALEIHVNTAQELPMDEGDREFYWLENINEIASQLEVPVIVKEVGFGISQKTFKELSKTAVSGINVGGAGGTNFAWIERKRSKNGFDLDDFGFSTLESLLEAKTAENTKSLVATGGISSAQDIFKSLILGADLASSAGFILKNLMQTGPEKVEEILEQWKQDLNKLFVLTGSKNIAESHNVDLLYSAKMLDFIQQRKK

LDHA [1] = molecular target: T2, LDHA (Lactococcus cremoris, UniProt A2RKA4); experiment: inhibition of NADH-coupled activity; conditions: inhibitor; both reaction directions; 1 mM FBP, pH 7.0, 30 °C
T2 sequence (A2RKA4 1-325): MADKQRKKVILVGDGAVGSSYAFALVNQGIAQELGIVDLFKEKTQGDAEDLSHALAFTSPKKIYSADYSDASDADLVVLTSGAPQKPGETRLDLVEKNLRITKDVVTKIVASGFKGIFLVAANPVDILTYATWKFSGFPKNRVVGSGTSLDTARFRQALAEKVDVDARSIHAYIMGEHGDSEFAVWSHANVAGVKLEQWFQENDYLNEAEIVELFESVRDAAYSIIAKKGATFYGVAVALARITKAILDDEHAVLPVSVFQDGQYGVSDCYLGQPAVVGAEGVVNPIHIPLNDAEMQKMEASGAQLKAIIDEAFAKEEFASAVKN

LDHA [2] = molecular target: T2, LDHA; experiment: activation of NADH-coupled activity; conditions: 200 µM, allosteric activator, Tris-maleate pH 7.0, 30 °C
Summary of the method: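 Recombinant His-tagged LDHA from L. lactis MG1363, expressed in E. coli Transetta (DE3) (0.5 mM IPTG, 30 °C, 4 h) and purified on Ni-NTA with imidazole elution. Pyruvate reduction was followed spectrophotometrically as the decrease in NADH absorbance at 340 or 380 nm, at 30 °C in 100 mM Tris–maleate pH 7.0, with about 40–200 ng/ml enzyme; 1 unit = 1 μmol/min.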

LDHA [3] = molecular target: T2, LDHA; experiment: inhibition of NADH-coupled activity; conditions: read-out: % remaining rate at 8 mM

In the case of `CC(C)=CCOP(=O)(O)OP(=O)(O)O` [dimethylallyl diphosphate], the “1H NMR of product after 15 h” value (FNI) is reported as “appearance of signals for dimethylallyl diphosphate”.
With `Nc1ncnc2c1ncn2[C@@H]1O[C@H](COP(=O)(O)OP(=O)(O)O)[C@@H](O)[C@H]1O` [ADP] the “inhibition of NADH-coupled activity” value (LDHA [1]) was “ADP was shown to be a more severe inhibitor”.
For `O=P(O)(O)OC[C@H]1OC(O)(COP(=O)(O)O)[C@@H](O)[C@@H]1O` (some centres unmarked) [FBP], the “Pyruvate reduction (%)” value (LDHA [2]) was 66 ± 4.7%.
`Nc1ncnc2c1ncn2[C@@H]1O[C@H](COP(=O)(O)OP(=O)(O)OP(=O)(O)O)[C@@H](O)[C@H]1O` [ATP] gave a remaining activity at 8000 µM (LDHA [3]) greater than 80%.
`C=C(C)CCOP(=O)(O)OP(=O)(O)O` [IPP] was tested, and the “1H NMR of product after 15 h” value (FNI) was “conversion of IPP to dimethylallyl diphosphate was observed”.
